Blank lines part the entries; values can stand above or below the compound they belong to.
Key:
[1] = target: T1, 5-hydroxytryptamine receptor 6 (Homo sapiens, UniProt P50406); assay: Agonist activity at human cloned 5HT6 receptor expressed in HeLa cells assessed as induction of adenylyl cyclase activity by RIA; format: functional, cell-based
Outline: (§1)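 Transfected HeLa cells expressing human 5-HT6 were washed with Krebs buffer and preincubated 5 min at 37 °C in Krebs with 500 µM IBMX. They were then stimulated 10 min at 37 °C with compound over 0.1–10000 nM. Agonist potency came from concentration–response curves, and percent efficacy was taken relative to a serotonin maximal response.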

[2] = target: T1, 5-hydroxytryptamine receptor 6; assay: Agonist activity at human cloned 5HT6 receptor expressed in HeLa cells assessed as induction of adenylyl cyclase activity by RIA relative to serotonin; format: functional, cell-based; outline: as §1
Homo sapiens [3] = species on record: Homo sapiens; assay: Selectivity ratio of IC50 for human cloned 5HT7 receptor to human cloned 5HT6 receptor
D(3) dopamine receptor = D(3) dopamine receptor (Homo sapiens, UniProt P35462); assay: Displacement of [3H]spiperone from human cloned dopamine D3 receptor expressed in CHO-K1 cells; format: cell-based
Outline: (§2)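 Binding selectivity used stably expressed human receptors, 5-HT in CHO cells and dopamine in CHO-K1. Radioligands: [125I]DOI for 5-HT2A (agonist radioligand), [3H]-5-HT for 5-HT2C, [3H]LSD for 5-HT7, [3H]spiperone for D2, D3 and D4. Values are IC50 in nM.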

[4] = target: 5-hydroxytryptamine receptor 1D (Homo sapiens) (UniProt P28221); assay: Displacement of [3H]5-HT from human cloned 5HT1D receptor expressed in CHO cells at 1 uM; format: cell-based
Outline: (§3)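 Human 5-HT1B, 5-HT1D and 5-HT1F receptors were stably expressed in CHO cells and labelled with [3H]-5-HT. Results are given as percent inhibition at a single 1 µM concentration.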

Homo sapiens [5] = species on record: Homo sapiens; assay: Selectivity ratio of IC50 for human cloned 5HT2C receptor to human cloned 5HT6 receptor
D(4) dopamine receptor = target: T2, D(4) dopamine receptor (Homo sapiens, UniProt P21917); assay: Displacement of [3H]spiperone from human cloned dopamine D4 receptor expressed in CHO-K1 cells; format: cell-based; outline: as §2
T2 sequence (P21917 whole entry): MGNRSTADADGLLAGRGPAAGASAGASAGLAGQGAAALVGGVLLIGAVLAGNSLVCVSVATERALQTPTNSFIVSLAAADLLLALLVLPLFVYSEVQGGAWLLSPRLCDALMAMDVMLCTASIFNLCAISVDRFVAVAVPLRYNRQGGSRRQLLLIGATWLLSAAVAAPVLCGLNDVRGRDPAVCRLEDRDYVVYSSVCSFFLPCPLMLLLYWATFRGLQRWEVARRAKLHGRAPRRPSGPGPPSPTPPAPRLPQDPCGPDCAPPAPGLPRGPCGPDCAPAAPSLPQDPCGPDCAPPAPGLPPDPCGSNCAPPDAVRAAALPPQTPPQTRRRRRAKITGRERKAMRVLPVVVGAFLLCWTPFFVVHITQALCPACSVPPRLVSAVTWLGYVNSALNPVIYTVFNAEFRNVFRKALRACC

[6] = target: 5-hydroxytryptamine receptor 7 (Homo sapiens, UniProt P34969); assay: Displacement of [3H]LSD from human cloned 5HT7 receptor expressed in CHO cells; format: cell-based; outline: as §2
Homo sapiens [7] = species on record: Homo sapiens; assay: Selectivity ratio of IC50 for human cloned 5HT1D receptor to human cloned 5HT6 receptor
Homo sapiens [8] = species on record: Homo sapiens; assay: Selectivity ratio of IC50 for human cloned 5HT1B receptor to human cloned 5HT6 receptor
[9] = target: T3, 5-hydroxytryptamine receptor 1F (Homo sapiens) (UniProt P30939); assay: Displacement of [3H]5-HT from human cloned 5HT1F receptor expressed in CHO cells at 1 uM; format: cell-based; outline: as §3
T3 sequence (whole entry): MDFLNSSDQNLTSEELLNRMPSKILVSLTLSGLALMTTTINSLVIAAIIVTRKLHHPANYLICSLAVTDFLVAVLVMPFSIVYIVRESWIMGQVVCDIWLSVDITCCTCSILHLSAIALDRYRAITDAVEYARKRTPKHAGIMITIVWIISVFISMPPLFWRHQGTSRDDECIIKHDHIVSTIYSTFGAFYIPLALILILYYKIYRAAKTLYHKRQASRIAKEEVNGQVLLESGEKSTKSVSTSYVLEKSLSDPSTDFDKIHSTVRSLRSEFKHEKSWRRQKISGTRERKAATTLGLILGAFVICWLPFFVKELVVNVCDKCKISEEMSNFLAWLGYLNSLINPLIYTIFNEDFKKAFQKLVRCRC

Homo sapiens [10] = species on record: Homo sapiens; assay: Selectivity ratio of IC50 for human cloned dopamine D3 receptor to human cloned 5HT6 receptor
Homo sapiens [11] = species on record: Homo sapiens; assay: Selectivity ratio of IC50 for human cloned dopamine D2 receptor to human cloned 5HT6 receptor
[12] = target: T4, 5-hydroxytryptamine receptor 2C (Homo sapiens, UniProt P28335); assay: Displacement of [3H]5-HT from human cloned 5HT2C receptor expressed in CHO cells; format: cell-based; outline: as §2
T4 sequence (P28335 whole entry): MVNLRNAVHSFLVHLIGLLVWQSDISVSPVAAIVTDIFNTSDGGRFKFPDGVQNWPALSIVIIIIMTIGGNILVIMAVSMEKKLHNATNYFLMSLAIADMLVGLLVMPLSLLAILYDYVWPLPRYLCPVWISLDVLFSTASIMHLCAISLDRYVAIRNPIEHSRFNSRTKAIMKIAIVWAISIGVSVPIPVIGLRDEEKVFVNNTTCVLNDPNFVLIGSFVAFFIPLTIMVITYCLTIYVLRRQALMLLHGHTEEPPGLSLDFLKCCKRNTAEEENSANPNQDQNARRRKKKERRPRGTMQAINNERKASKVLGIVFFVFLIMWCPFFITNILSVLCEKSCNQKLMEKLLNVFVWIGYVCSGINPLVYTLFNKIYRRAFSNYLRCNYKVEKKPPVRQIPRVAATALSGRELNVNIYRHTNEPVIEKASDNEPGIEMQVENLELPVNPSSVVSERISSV

[13] = target: 5-hydroxytryptamine receptor 1B (Homo sapiens) (UniProt P28222); assay: Displacement of [3H]5-HT from human cloned 5HT1B receptor expressed in CHO cells at 1 uM; format: cell-based; outline: as §3
[14] = target: T1, 5-hydroxytryptamine receptor 6; assay: Displacement of [3H]LSD from human cloned 5HT6 receptor expressed in HeLa cells; format: cell-based
Outline: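 Radioligand binding used human 5-HT6 receptor stably expressed in HeLa cells with [3H]LSD as the radioligand. Affinity is reported as Ki.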

Homo sapiens [15] = species on record: Homo sapiens; assay: Selectivity ratio of IC50 for human cloned dopamine D4 receptor to human cloned 5HT6 receptor
D(2) dopamine receptor = D(2) dopamine receptor (Homo sapiens, UniProt P14416); assay: Displacement of [3H]spiperone from human cloned dopamine D2 receptor expressed in CHO-K1 cells; format: cell-based; outline: as §2
Homo sapiens [16] = species on record: Homo sapiens; assay: Selectivity ratio of IC50 for human cloned 5HT2A receptor to human cloned 5HT6 receptor
Homo sapiens [17] = species on record: Homo sapiens; assay: Selectivity ratio of IC50 for human cloned 5HT1F receptor to human cloned 5HT6 receptor
[18] = target: 5-hydroxytryptamine receptor 2A (Homo sapiens, UniProt P28223); assay: Displacement of [125I]DOI from human cloned 5HT2A receptor expressed in CHO cells; format: cell-based; outline: as §2
[19] = target: T1, 5-hydroxytryptamine receptor 6; assay: Antagonist activity at human cloned 5HT6 receptor expressed in HeLa cells assessed as inhibition of adenylyl cyclase activity by RIA; format: functional, cell-based
[20] = target: T1, 5-hydroxytryptamine receptor 6; assay: Antagonist activity at human cloned 5HT6 receptor expressed in HeLa cells assessed as inhibition of adenylyl cyclase activity by RIA relative to serotonin; format: functional, cell-based

D(3) dopamine receptor, sequence (P35462 whole entry): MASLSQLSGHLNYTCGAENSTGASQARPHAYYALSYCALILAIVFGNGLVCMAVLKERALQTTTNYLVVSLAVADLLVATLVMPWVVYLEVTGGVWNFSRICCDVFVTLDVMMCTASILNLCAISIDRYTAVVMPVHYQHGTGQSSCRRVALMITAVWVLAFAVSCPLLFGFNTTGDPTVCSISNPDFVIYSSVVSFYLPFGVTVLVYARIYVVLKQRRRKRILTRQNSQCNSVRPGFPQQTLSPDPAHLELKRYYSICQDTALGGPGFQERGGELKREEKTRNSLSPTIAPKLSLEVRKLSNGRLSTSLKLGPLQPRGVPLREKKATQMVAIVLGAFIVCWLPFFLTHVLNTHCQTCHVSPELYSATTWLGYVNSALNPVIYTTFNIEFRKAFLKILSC
5-hydroxytryptamine receptor 1B (Homo sapiens), sequence (P28222 whole entry): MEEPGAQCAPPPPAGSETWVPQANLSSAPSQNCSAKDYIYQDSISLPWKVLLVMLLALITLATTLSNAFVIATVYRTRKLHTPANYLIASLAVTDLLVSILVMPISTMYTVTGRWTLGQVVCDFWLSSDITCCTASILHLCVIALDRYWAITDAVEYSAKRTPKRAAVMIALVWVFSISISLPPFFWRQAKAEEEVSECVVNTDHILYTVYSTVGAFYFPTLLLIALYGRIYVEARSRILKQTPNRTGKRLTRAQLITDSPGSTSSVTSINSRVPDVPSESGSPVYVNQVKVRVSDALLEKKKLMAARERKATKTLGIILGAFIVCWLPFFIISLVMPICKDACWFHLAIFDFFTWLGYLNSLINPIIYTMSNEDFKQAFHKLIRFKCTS
T1 sequence (P50406 whole entry): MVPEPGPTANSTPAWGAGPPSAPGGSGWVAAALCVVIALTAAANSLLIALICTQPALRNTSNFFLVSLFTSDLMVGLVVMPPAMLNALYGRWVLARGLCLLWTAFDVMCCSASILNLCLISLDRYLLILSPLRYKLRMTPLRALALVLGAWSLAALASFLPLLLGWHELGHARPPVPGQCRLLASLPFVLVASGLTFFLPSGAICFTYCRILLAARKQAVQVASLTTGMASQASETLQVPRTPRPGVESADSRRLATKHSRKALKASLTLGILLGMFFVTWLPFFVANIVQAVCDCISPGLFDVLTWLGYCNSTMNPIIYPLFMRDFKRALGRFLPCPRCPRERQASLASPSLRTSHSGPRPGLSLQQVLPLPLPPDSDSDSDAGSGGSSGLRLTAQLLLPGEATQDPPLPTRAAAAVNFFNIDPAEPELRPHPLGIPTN
D(2) dopamine receptor, sequence (P14416 whole entry): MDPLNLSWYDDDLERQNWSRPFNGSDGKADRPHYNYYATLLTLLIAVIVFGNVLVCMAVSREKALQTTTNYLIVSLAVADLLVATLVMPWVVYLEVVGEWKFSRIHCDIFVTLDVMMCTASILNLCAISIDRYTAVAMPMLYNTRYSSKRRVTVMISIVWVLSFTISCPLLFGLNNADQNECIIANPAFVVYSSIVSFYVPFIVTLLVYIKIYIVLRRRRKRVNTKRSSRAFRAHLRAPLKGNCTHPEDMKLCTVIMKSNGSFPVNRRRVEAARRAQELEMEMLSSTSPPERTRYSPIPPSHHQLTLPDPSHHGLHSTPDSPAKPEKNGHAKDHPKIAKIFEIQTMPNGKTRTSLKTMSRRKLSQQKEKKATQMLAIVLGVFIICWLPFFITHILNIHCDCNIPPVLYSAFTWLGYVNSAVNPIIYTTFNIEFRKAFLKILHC
5-hydroxytryptamine receptor 1D (Homo sapiens), sequence (P28221 whole entry): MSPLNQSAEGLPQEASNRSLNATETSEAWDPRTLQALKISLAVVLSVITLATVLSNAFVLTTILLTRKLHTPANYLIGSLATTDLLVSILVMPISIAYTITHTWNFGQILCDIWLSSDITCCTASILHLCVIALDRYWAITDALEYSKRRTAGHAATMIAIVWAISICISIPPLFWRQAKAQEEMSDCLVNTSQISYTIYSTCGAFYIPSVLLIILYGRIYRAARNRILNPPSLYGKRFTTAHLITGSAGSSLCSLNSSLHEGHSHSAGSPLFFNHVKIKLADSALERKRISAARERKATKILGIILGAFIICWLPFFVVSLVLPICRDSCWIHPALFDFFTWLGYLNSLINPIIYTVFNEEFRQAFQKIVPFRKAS
5-hydroxytryptamine receptor 2A, sequence (P28223 whole entry): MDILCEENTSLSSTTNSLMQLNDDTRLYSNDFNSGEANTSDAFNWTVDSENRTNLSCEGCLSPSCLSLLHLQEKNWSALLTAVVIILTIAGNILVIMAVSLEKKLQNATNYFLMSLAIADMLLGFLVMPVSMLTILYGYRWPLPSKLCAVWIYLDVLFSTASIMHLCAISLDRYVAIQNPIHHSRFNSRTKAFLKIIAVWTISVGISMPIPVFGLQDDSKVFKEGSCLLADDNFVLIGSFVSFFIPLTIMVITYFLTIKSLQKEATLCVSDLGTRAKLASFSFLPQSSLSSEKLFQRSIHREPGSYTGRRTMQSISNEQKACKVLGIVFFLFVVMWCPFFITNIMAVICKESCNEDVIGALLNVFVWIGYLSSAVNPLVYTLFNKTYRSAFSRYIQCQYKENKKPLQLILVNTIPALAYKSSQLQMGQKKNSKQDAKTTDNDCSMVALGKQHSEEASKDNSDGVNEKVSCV
5-hydroxytryptamine receptor 7, sequence (P34969 whole entry): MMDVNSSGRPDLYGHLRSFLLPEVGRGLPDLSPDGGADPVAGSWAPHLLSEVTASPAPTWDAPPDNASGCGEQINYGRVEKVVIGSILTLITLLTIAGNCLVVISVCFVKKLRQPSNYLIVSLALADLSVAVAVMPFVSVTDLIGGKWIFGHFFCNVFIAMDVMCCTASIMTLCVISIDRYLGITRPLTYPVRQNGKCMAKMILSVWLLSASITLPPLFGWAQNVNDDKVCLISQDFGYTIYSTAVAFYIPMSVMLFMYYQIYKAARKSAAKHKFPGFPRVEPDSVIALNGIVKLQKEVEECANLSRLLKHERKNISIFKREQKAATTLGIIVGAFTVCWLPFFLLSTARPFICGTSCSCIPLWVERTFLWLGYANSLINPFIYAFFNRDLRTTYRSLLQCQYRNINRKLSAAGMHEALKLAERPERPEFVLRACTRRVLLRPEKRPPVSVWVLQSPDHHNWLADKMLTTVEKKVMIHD

- EC50 [1]: 0.154 µM
- Emax [2]: 74%
Compound: CN(C)CCn1cc(S(=O)(=O)c2cccs2)c2cccnc21

- Ratio IC50 (Homo sapiens [3]): > 50
- EC50 [1]: 0.015 µM
- IC50 (D(3) dopamine receptor): > 5 µM
- inhibition [4]: 10%
- Ratio IC50 (Homo sapiens [5]): > 50
- IC50 (D(4) dopamine receptor): > 5 µM
- IC50 [6]: 1.22 µM
- Ratio IC50 (Homo sapiens [7]): > 50
- Ratio IC50 (Homo sapiens [8]): > 50
- Emax [2]: 86%
- inhibition [9]: 29%
- Ratio IC50 (Homo sapiens [10]): > 50
- Ratio IC50 (Homo sapiens [11]): > 50
- IC50 [12]: 0.477 µM
- inhibition [13]: 46%
- Ki [14]: 0.0023 µM
- Ratio IC50 (Homo sapiens [15]): > 50
- IC50 (D(2) dopamine receptor): > 5 µM
- Ratio IC50 (Homo sapiens [16]): > 50
- Ratio IC50 (Homo sapiens [17]): > 50
- IC50 [18]: 0.131 µM
Compound: CN(C)CCn1cc(S(=O)(=O)c2cccc(Cl)c2)c2cccnc21

- Ratio IC50 (Homo sapiens [3]): > 50
- EC50 [1]: 0.027 µM
- IC50 (D(3) dopamine receptor): > 5 µM
- inhibition [4]: 16%
- Ratio IC50 (Homo sapiens [5]): > 50
- IC50 (D(4) dopamine receptor): > 5 µM
- IC50 [6]: > 5 µM
- Ratio IC50 (Homo sapiens [7]): > 50
- Ratio IC50 (Homo sapiens [8]): > 50
- Emax [2]: 100%
- inhibition [9]: 14%
- Ratio IC50 (Homo sapiens [10]): > 50
- Ratio IC50 (Homo sapiens [11]): > 50
- IC50 [12]: > 5 µM
- inhibition [13]: 11%
- Ki [14]: 0.0055 µM
- Ratio IC50 (Homo sapiens [15]): > 50
- IC50 (D(2) dopamine receptor): > 5 µM
- Ratio IC50 (Homo sapiens [16]): > 50
- Ratio IC50 (Homo sapiens [17]): > 50
- IC50 [18]: > 5 µM
Compound: NCCn1cc(S(=O)(=O)c2ccccc2)c2cccnc21

- EC50 [1]: 0.03 µM
- Emax [2]: 84%
- Ki [14]: 0.045 µM
Compound: CN(C)CCn1cc(S(=O)(=O)c2ccc(F)cc2)c2cccnc21

- EC50 [1]: 0.02 µM
- Emax [2]: 85%
- Ki [14]: 0.0042 µM
Compound: Cc1c(S(=O)(=O)c2ccccc2)c2cccnc2n1CCN

- Ratio IC50 (Homo sapiens [3]): > 50
- EC50 [1]: 0.051 µM
- IC50 (D(3) dopamine receptor): 1.56 µM
- inhibition [4]: 0%
- Ratio IC50 (Homo sapiens [5]): > 50
- IC50 (D(4) dopamine receptor): > 5 µM
- IC50 [6]: 0.511 µM
- Ratio IC50 (Homo sapiens [7]): > 50
- Ratio IC50 (Homo sapiens [8]): > 50
- Emax [2]: 63%
- inhibition [9]: 10%
- Ratio IC50 (Homo sapiens [10]): > 50
- Ratio IC50 (Homo sapiens [11]): > 50
- IC50 [12]: 1.14 µM
- inhibition [13]: 40%
- Ratio IC50 (Homo sapiens [15]): > 50
- IC50 (D(2) dopamine receptor): > 5 µM
- Ratio IC50 (Homo sapiens [16]): > 50
- Ratio IC50 (Homo sapiens [17]): > 50
- IC50 [18]: 0.938 µM
Compound: CN(C)CCn1cc(S(=O)(=O)c2cccc3ccccc23)c2cccnc21

- IC50 [19]: 0.0083 µM
- Imax [20]: 100%
Compound: CNCCn1cc(S(=O)(=O)c2cccc(Cl)c2)c2cccnc21

- EC50 [1]: 0.11 µM
- Emax [2]: 83%
- Ki [14]: 0.0021 µM
Compound: NCCn1cc(S(=O)(=O)c2cccc(C(F)(F)F)c2)c2cccnc21

- EC50 [1]: 0.178 µM
- Emax [2]: 67%
Compound: NCCn1cc(S(=O)(=O)c2ccccc2)c2ccccc21

- EC50 [1]: 0.028 µM
- Emax [2]: 80%
- Ki [14]: 0.0043 µM
Compound: CN(C)CCn1cc(S(=O)(=O)c2cc(Cl)cc(Cl)c2)c2cccnc21

- EC50 [1]: 0.032 µM
- Emax [2]: 93%
- Ki [14]: 0.0033 µM
Compound: CN(C)CCn1cc(S(=O)(=O)c2ccc(Cl)s2)c2cccnc21

- EC50 [1]: 0.047 µM
- Emax [2]: 100%
- Ki [14]: 0.0047 µM
Compound: Cc1c(S(=O)(=O)c2ccccc2)c2cccnc2n1CCN(C)C

- EC50 [1]: 0.035 µM
- Emax [2]: 65%
- Ki [14]: 0.0029 µM
Compound: NCCn1cc(S(=O)(=O)c2cc(Cl)cc(Cl)c2)c2cccnc21

Reference: ChEMBL document CHEMBL1155250, “Novel 1-aminoethyl-3-arylsulfonyl-1H-pyrrolo[2,3-b]pyridines are potent 5-HT(6) agonists” (Bioorg Med Chem, 2009)
